In assay [1] the target is T1, Centromere-associated protein E (Homo sapiens, UniProt Q02224). Description: Inhibition of ATPase activity of C-terminal 6-his-tagged CENP-E (2 to 340 residues)(unknown origin) expressed in Escherichia coli BL21(DE3) in presence of ATP.
In assay [2] the target is T1, Centromere-associated protein E. Description: Uncompetitive-like binding affinity to C-terminal 6-his-tagged CENP-E (2 to 340 residues)(unknown origin) expressed in Escherichia coli BL21(DE3) assessed as apparent inhibition constant in presence of ATP. Conditions: read-out: Ki(app).
Assay [3] shares this target. The assay can be described thus: Inhibition of microtubule-stimulated ATPase activity of C-terminal 6-his-tagged CENP-E (2 to 340 residues)(unknown origin) expressed in Escherichia coli BL21(DE3) in presence of ATP. The procedure, abridged: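 Steady-state ATPase of CENP-E motor domain, residues 2–340 with C-terminal 6-His tag, expressed in E. coli BL21(DE3). Run at 1 nM enzyme, 500 μM ATP and 5 μM paclitaxel-stabilized microtubules in PEM25 (25 mM PIPES-K pH 6.8, 2 mM MgCl2, 1 mM EGTA) plus 10 μM paclitaxel. IC50 taken from concentration-response curves.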

For assay [4] the target is unchanged. The assay can be described thus: Uncompetitive binding affinity to microtubule-stimulated ATPase activity of C-terminal 6-his-tagged CENP-E (2 to 340 residues)(unknown origin) expressed in Escherichia coli BL21(DE3) assessed as apparent inhibition constant. Conditions: read-out: Ki(app). The procedure, abridged:
(§1)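 CENP-E motor domain (residues 2–340, C-terminal 6-his, from E. coli BL21(DE3)) run in MT-stimulated ATPase with 500 μM ATP, 5 μM paclitaxel-stabilized MT, 1 nM enzyme in PEM25 buffer, pH 6.8. Apparent Ki taken from the concentration-response curves with explicit correction for enzyme concentration.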

Assay [5] deals with Centromere-associated protein E (Mus musculus, UniProt Q6RT24). The assay can be described thus: Binding affinity to wild-type mouse CENP-E assessed as inhibition constant.
Assay [6] addresses Centromere protein E (Canis lupus familiaris, UniProt A0A8P0P634). Description: Binding affinity to wild-type dog CENP-E assessed as inhibition constant.
For assay [7], the target named is T1, Centromere-associated protein E. The assay can be described thus: Competitive-like binding affinity to C-terminal 6-his-tagged CENP-E (2 to 340 residues)(unknown origin) expressed in Escherichia coli BL21(DE3) assessed as apparent inhibition constant in presence of ATP. Conditions: read-out: Ki(app).
The target in assay [8] is Centromere-associated protein E (Homo sapiens, UniProt Q02224, I182L/K184T/T183A). Description: Binding affinity to human CENP-E I182L/T183A/K184T mutant assessed as inhibition constant.
Assay [9] concerns the target T1, Centromere-associated protein E. The assay can be described thus: Binding affinity to wild-type human CENP-E assessed as inhibition constant. In short, it runs like this:
as §1

Two molecules from ChEMBL document CHEMBL5705890, “Antitumor activity of an allosteric inhibitor of centromere-associated protein-E” (Proc Natl Acad Sci U S A, 2010) can be followed below.

pIC50, pKi: −log10 of the molar value.

For orientation: pIC50 means −log10 of the IC50, conventionally taken in molar units. A word on the pKi: it is the Ki on a negative log10 scale, so that one unit is a factor of ten.

T1 sequence (Q02224 whole entry, the tested form may be a part): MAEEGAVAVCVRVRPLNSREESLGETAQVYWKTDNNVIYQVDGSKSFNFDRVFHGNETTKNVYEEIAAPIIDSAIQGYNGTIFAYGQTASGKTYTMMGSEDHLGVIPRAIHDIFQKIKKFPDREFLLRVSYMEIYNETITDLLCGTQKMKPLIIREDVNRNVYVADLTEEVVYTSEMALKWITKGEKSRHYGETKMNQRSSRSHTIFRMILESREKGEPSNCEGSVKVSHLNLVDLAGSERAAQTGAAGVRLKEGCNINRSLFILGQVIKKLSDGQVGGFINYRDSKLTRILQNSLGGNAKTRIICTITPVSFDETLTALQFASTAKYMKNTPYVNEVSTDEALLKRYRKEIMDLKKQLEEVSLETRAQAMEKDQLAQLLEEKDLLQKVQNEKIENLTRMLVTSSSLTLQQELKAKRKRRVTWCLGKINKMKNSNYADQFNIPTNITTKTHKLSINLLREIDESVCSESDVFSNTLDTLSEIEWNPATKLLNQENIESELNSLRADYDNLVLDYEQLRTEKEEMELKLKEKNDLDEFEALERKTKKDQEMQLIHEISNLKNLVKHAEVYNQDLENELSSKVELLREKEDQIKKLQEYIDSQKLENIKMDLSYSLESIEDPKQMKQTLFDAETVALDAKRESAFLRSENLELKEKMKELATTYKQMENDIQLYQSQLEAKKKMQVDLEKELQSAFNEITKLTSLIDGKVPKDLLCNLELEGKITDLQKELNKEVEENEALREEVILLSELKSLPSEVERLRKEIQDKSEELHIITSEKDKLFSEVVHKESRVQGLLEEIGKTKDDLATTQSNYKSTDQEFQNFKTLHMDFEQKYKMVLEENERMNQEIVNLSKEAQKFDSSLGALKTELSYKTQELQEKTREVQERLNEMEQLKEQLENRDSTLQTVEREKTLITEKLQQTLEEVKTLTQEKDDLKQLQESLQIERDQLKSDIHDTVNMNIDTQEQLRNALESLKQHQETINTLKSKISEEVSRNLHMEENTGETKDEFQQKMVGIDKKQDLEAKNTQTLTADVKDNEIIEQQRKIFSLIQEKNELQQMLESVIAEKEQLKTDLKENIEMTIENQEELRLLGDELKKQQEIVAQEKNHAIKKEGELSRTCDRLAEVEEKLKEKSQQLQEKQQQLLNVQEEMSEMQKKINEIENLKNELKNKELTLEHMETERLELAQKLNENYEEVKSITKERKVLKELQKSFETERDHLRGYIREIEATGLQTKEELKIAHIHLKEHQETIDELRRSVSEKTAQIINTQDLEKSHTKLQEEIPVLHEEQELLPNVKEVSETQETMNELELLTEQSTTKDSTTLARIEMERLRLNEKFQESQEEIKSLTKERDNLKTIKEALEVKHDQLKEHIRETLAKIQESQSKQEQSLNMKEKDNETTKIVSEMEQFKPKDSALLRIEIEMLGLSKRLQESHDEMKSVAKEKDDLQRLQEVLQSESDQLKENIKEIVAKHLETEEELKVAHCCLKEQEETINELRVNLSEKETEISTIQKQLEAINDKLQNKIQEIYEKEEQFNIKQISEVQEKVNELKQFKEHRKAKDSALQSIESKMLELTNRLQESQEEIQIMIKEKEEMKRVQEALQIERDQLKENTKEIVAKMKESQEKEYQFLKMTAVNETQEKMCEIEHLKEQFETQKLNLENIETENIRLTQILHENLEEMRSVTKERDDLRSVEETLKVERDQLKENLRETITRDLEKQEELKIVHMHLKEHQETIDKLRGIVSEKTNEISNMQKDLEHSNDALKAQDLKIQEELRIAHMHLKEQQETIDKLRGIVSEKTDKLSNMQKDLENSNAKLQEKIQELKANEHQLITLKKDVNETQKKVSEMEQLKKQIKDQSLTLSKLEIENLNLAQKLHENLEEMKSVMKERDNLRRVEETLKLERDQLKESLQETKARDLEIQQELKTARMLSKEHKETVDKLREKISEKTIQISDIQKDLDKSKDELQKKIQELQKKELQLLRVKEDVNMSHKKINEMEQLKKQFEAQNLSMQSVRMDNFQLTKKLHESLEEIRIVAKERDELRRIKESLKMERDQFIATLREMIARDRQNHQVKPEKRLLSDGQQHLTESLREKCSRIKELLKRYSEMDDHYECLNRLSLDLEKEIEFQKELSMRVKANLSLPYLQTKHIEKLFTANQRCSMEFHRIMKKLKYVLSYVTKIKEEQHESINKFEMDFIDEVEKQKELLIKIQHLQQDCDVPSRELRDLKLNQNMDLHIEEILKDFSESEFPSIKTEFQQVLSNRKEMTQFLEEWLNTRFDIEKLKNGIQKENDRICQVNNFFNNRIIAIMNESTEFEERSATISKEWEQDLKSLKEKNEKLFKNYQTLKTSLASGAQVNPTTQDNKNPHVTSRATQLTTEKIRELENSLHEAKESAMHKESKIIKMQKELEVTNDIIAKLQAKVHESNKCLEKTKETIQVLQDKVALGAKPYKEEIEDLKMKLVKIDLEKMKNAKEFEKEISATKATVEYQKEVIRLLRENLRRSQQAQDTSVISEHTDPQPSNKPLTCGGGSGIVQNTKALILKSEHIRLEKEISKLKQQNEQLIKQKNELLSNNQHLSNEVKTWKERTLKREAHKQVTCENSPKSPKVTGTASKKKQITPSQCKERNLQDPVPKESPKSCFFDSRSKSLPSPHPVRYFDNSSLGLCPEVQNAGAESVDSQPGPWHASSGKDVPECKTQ
Chain of Centromere-associated protein E (Mus musculus, UniProt Q6RT24) (Q6RT24 whole entry): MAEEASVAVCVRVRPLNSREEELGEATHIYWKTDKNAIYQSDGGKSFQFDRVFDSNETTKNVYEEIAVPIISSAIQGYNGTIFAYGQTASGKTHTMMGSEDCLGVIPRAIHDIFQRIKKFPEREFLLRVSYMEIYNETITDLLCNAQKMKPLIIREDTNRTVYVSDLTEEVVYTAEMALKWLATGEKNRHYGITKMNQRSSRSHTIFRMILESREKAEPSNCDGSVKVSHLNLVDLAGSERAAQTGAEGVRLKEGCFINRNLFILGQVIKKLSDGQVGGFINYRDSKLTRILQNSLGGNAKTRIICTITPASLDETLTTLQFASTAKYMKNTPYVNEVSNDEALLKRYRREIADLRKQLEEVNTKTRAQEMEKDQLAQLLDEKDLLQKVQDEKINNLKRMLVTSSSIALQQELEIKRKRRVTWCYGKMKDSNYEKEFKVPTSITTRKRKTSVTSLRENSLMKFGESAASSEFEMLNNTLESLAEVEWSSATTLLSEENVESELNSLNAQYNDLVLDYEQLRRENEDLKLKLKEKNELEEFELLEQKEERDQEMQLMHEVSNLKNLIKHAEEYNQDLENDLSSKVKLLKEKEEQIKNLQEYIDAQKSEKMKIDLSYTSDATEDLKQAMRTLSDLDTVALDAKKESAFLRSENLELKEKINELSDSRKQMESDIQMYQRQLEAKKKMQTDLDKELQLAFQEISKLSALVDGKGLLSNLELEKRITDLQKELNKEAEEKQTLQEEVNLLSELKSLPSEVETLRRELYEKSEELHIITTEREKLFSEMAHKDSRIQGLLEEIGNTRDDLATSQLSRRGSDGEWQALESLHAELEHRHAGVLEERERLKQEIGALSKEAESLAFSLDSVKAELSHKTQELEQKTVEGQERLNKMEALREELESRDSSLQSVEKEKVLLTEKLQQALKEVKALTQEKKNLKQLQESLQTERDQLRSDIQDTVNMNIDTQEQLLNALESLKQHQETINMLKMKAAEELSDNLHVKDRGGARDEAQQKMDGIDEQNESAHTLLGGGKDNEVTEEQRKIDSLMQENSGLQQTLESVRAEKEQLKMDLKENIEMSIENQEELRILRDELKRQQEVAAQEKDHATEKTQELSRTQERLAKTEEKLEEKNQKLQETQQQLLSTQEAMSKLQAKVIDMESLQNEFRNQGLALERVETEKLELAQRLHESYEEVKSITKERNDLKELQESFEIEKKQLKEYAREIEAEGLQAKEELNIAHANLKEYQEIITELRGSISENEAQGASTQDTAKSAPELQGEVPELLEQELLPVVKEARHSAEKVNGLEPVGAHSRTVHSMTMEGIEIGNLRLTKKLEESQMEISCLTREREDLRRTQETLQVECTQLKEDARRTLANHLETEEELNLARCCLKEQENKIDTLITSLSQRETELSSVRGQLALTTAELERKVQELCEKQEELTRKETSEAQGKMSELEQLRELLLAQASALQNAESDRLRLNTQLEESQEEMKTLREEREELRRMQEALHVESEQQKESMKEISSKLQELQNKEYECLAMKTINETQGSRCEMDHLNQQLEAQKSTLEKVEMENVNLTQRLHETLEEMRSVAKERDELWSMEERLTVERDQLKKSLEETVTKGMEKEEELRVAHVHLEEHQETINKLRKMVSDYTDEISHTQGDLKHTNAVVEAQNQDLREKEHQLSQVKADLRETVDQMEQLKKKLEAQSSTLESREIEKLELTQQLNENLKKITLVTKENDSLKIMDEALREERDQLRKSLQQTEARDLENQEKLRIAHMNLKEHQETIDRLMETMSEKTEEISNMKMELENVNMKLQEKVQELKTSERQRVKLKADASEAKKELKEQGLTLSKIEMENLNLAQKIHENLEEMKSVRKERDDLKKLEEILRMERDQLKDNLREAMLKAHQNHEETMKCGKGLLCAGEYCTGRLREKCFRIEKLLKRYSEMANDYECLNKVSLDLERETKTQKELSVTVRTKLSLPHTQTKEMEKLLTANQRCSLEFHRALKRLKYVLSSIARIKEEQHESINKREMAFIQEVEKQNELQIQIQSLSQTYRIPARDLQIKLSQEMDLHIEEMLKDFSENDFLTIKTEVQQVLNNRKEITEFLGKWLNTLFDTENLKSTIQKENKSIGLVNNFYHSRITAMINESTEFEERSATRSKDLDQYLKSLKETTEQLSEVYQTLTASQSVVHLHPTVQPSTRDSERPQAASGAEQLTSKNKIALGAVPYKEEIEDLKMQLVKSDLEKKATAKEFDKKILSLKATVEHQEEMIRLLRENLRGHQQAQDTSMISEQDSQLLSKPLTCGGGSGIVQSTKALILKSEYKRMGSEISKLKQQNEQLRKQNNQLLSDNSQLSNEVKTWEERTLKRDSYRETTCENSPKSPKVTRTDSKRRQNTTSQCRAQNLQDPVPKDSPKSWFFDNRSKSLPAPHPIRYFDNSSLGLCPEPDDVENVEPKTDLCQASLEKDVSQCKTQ

For the molecule `Cc1cccn2cc(-c3ccc(C[C@@H](CCO)NC(=O)c4ccc(OC(C)C)c(C#N)c4)cc3)nc12`, the values for the pIC50 in assay [1] and in assay [3] were 5.13 and 8.43, respectively. Besides, the pKi in [2] is 8.38; in assay [4], 8.33.
`CNC(=O)C(Cc1ccc(C(=O)c2ccccc2)cc1)NC(=O)c1ccc(OC(C)C)c(Cl)c1` (stereo not given): the pKi in assay [5] is 7.05; in [6], 8.62; in [7], 5.36; in assay [8], 7.14; in assay [9], 8.38. For the same molecule, the pIC50 in assay [3] is 6.26.
